Measured values taken from ChEMBL document CHEMBL4118244, “Design, synthesis and biological evaluation of benzofuran appended benzothiazepine derivatives as inhibitors of butyrylcholinesterase and antimicrobial agents” (Bioorg Med Chem, 2018).
≈ marks a conversion by molar mass, not a printed value. Calls of active or inactive are those of the source. The calls are words filed in the database; no cut-off is given here.

Experiments:
Cholinesterase = Cholinesterase (Equus caballus, UniProt P81908); test: Inhibition of equine serum BChE using butyrylthiocholine iodide as substrate pretreated for 15 mins followed by substrate addition measured for 6 mins by Ellman's method; conditions: read-out: IC50
Chain of Cholinesterase (P81908 whole entry): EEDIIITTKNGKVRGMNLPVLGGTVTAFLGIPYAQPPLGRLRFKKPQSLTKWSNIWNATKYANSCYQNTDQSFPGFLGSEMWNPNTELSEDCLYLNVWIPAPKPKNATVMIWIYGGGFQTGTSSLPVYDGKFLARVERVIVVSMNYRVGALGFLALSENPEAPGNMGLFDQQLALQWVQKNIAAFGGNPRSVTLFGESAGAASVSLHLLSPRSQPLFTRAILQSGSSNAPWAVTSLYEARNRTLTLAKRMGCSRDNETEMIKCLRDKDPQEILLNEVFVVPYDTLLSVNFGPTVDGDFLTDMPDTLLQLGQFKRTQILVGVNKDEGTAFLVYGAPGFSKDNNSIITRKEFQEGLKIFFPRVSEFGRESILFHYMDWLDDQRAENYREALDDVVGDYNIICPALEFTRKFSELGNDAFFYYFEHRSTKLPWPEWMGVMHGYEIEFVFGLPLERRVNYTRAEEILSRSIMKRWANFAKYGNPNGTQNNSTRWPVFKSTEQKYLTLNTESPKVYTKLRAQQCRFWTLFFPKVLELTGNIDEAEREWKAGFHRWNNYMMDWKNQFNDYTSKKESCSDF
Method in brief: (§1)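 Ellman spectrophotometric assay in 0.1 M phosphate buffer pH 8.0 with DTNB, 25 °C. AChE (electric eel, Type V-S) or BChE was preincubated 15 min with compound before adding acetylthiocholine iodide or butyrylthiocholine iodide, respectively. Absorbance change at 412 nm was read for 6 min. Five concentrations were tested in triplicate, corrected by a nonenzymatic blank, with a no-inhibitor reference.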

Staphylococcus aureus [1] = test: Antibacterial activity against Staphylococcus aureus ATCC 29737 assessed as diameter of inhibition zone at 200 ug per disc after 24 hrs by agar disc diffusion method; format: functional; conditions: ATCC 29737, 24 h, read-out: DIZ
Method in brief: (§2)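 Agar disc diffusion. Compounds at 20 mg mL⁻¹ in DMSO, filter-sterilised. 100 µL of 10⁸ CFU mL⁻¹ bacteria spread on nutrient agar. 6 mm discs carried 10 µl (200 µg per disc), with DMSO discs as negative control. Incubation 24 h at 37 °C. Read-out is inhibition zone diameter, mean of 3 repeats (±1 mm).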

Bacillus spizizenii [2] = test: Antibacterial activity against Bacillus subtilis ATCC 6633 assessed as diameter of inhibition zone at 200 ug per disc after 24 hrs by agar disc diffusion method; format: functional; conditions: ATCC 6633, 24 h, read-out: DIZ; method in brief: as §2
[3] = tested on: Staphylococcus epidermidis; test: Antibacterial activity against Staphylococcus epidermidis ATCC 12228 assessed as diameter of inhibition zone at 200 ug per disc after 24 hrs by agar disc diffusion method; format: functional; conditions: ATCC 12228, 24 h, read-out: DIZ; method in brief: as §2
Staphylococcus aureus [4] = test: Antibacterial activity against Staphylococcus aureus ATCC 29737; format: functional
Bacillus spizizenii [5] = test: Antibacterial activity against Bacillus subtilis ATCC 6633; format: functional
[6] = tested on: Staphylococcus epidermidis; test: Antibacterial activity against Staphylococcus epidermidis ATCC 12228; format: functional
Salmonella paratyphi [7] = test: Antibacterial activity against Salmonella paratyphi A serotype ATCC 5702 assessed as diameter of inhibition zone at 200 ug per disc after 24 hrs by agar disc diffusion method; format: functional, Salmonella enterica subsp. enterica serovar Paratyphi A; conditions: Salmonella enterica, ATCC 5702, 24 h; read-out: DIZ; method in brief: as §2
Escherichia coli [8] = test: Antibacterial activity against Escherichia coli ATCC 10536 assessed as diameter of inhibition zone at 200 ug per disc after 24 hrs by agar disc diffusion method; format: functional; conditions: ATCC 10536, 24 h, read-out: DIZ; method in brief: as §2
Pseudomonas aeruginosa [9] = test: Antibacterial activity against Pseudomonas aeruginosa ATCC 27853 assessed as diameter of inhibition zone at 200 ug per disc after 24 hrs by agar disc diffusion method; format: functional; conditions: ATCC 27853, 24 h, read-out: DIZ; method in brief: as §2
Klebsiella pneumoniae [10] = test: Antibacterial activity against Klebsiella pneumoniae ATCC 10031 assessed as diameter of inhibition zone at 200 ug per disc after 24 hrs by agar disc diffusion method; format: functional; conditions: ATCC 10031, 24 h, read-out: DIZ; method in brief: as §2
Shigella dysenteriae [11] = test: Antibacterial activity against Shigella dysenteriae PTCC 1188 assessed as diameter of inhibition zone at 200 ug per disc after 24 hrs by agar disc diffusion method; format: functional; conditions: PTCC 1188, 24 h, read-out: DIZ; method in brief: as §2
Proteus vulgaris [12] = test: Antibacterial activity against Proteus vulgaris PTCC 1182 assessed as diameter of inhibition zone at 200 ug per disc after 24 hrs by agar disc diffusion method; format: functional; conditions: PTCC 1182, 24 h, read-out: DIZ; method in brief: as §2
Salmonella paratyphi [13] = test: Antibacterial activity against Salmonella paratyphi A serotype ATCC 5702; format: functional, Salmonella enterica subsp. enterica serovar Paratyphi A
Escherichia coli [14] = test: Antibacterial activity against Escherichia coli ATCC 10536; format: functional
Pseudomonas aeruginosa [15] = test: Antibacterial activity against Pseudomonas aeruginosa ATCC 27853; format: functional
Klebsiella pneumoniae [16] = test: Antibacterial activity against Klebsiella pneumoniae ATCC 10031; format: functional
Shigella dysenteriae [17] = test: Antibacterial activity against Shigella dysenteriae PTCC 1188; format: functional
Proteus vulgaris [18] = test: Antibacterial activity against Proteus vulgaris PTCC 1182; format: functional
Candida albicans [19] = test: Antifungal activity against Candida albicans ATCC 10231 assessed as diameter of inhibition zone at 200 ug per disc after 48 hrs by agar disc diffusion method; format: functional; conditions: ATCC 10231, 48 h, read-out: DIZ
Method in brief: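 Yeast tested by agar disc diffusion. Compounds at 20 mg mL⁻¹ in DMSO, filter-sterilised. 6 mm discs carried 10 µl (200 µg per disc), with DMSO discs as negative control. Incubation 48 h at 30 °C. Zone diameter was averaged over 3 repeats (±1 mm).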

Aspergillus niger [20] = test: Antifungal activity against Aspergillus niger ATCC 16404 assessed as diameter of inhibition zone at 200 ug per disc after 72 hrs by agar disc diffusion method; format: functional; conditions: ATCC 16404, 72 h, read-out: DIZ
Method in brief: (§3)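 Agar disc diffusion against mold. Compounds at 20 mg mL⁻¹ in DMSO, filter-sterilised. 6 mm discs carried 10 µl (200 µg per disc), with DMSO discs as negative control. Incubation 72 h at 30 °C. Read-out is growth inhibition zone diameter, mean of 3 repeats (±1 mm).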

Aspergillus brasiliensis [21] = test: Antifungal activity against Aspergillus brasiliensis PTCC 5011 assessed as diameter of inhibition zone at 200 ug per disc after 72 hrs by agar disc diffusion method; format: functional; conditions: PTCC 5011, 72 h, read-out: DIZ; method in brief: as §3
Candida albicans [22] = test: Antifungal activity against Candida albicans ATCC 10231; format: functional
Aspergillus niger [23] = test: Antifungal activity against Aspergillus niger ATCC 16404; format: functional
Aspergillus brasiliensis [24] = test: Antifungal activity against Aspergillus brasiliensis PTCC 5011; format: functional
[25] = target: Acetylcholinesterase (Electrophorus electricus) (UniProt O42275); test: Inhibition of electric eel AChE using acetylthiocholine iodide as substrate pretreated for 15 mins followed by substrate addition measured for 6 mins by Ellman's method; method in brief: as §1
Chain of Acetylcholinesterase (Electrophorus electricus) (O42275 24-633 limits assumed): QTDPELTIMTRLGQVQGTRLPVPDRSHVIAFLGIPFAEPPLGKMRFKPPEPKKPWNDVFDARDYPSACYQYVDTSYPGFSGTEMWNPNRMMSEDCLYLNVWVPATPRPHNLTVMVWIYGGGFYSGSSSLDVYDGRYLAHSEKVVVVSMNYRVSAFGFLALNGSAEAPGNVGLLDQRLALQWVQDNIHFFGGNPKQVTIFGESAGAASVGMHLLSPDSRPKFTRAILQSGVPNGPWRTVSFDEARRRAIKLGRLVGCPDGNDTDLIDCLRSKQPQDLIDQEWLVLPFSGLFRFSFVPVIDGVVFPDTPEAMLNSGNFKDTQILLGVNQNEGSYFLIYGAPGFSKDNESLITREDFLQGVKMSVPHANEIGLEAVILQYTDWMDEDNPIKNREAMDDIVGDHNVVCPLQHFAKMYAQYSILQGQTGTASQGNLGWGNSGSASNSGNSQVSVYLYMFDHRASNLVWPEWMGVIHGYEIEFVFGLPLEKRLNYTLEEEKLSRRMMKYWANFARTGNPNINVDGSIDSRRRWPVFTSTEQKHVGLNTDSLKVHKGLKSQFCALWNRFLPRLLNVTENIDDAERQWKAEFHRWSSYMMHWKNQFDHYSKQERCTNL

Compound	IC50 (Cholinesterase) [µM]	zone of inhibition at 200 µg/disc (Staphylococcus aureus [1]) [mm]	zone of inhibition at 200 µg/disc (Bacillus spizizenii [2]) [mm]	zone of inhibition at 200 µg/disc [3] [mm]	MIC (Staphylococcus aureus [4]) [µg/mL]	MIC (Bacillus spizizenii [5])	MIC [6] [µg/mL]	zone of inhibition at 200 µg/disc (Salmonella paratyphi [7]) [mm]	zone of inhibition at 200 µg/disc (Escherichia coli [8]) [mm]	zone of inhibition at 200 µg/disc (Pseudomonas aeruginosa [9]) [mm]	zone of inhibition at 200 µg/disc (Klebsiella pneumoniae [10]) [mm]	zone of inhibition at 200 µg/disc (Shigella dysenteriae [11]) [mm]	zone of inhibition at 200 µg/disc (Proteus vulgaris [12]) [mm]	MIC (Escherichia coli [14])	MIC (Pseudomonas aeruginosa [15])	MIC (Klebsiella pneumoniae [16])	MIC (Shigella dysenteriae [17])	MIC (Proteus vulgaris [18])	zone of inhibition at 200 µg/disc (Candida albicans [19]) [mm]	zone of inhibition at 200 µg/disc (Aspergillus niger [20]) [mm]	other results
Fc1ccccc1C1CC(c2cc3cc(Br)ccc3o2)=Nc2ccccc2S1 (stereo not drawn)	13.7	10	< 6	9	5 (≈ 11.1 µM)	inactive	5 (≈ 11.1 µM)	11	< 6	15	< 6	< 6	< 6	inactive	50 µg/mL (≈ 111 µM)	inactive	inactive	inactive	13	< 6	MIC (Salmonella paratyphi [13]; Salmonella enterica): 50 µg/mL (≈ 111 µM); zone of inhibition at 200 µg/disc (Aspergillus brasiliensis [21]): < 6 mm; MIC (Candida albicans [22]): 25 µg/mL (≈ 55.3 µM); MIC (Aspergillus niger [23]): inactive; MIC (Aspergillus brasiliensis [24]): inactive; inhibition [25]: inactive
O=[N+]([O-])c1ccc2oc(C3=Nc4ccccc4SC(c4cccc5ccccc45)C3)cc2c1 (stereo not drawn)	55	20	15	30	0.25 (≈ 0.555 µM)	0.125 µg/mL (≈ 0.277 µM)	0.25 (≈ 0.555 µM)	11	< 6	< 6	11	< 6	< 6	inactive	inactive	50 µg/mL (≈ 111 µM)	inactive	inactive	13	< 6	MIC (Salmonella paratyphi [13]; Salmonella enterica): 50 µg/mL (≈ 111 µM); zone of inhibition at 200 µg/disc (Aspergillus brasiliensis [21]): < 6 mm; MIC (Candida albicans [22]): 2.5 µg/mL (≈ 5.55 µM); MIC (Aspergillus niger [23]): inactive; MIC (Aspergillus brasiliensis [24]): inactive; inhibition [25]: inactive
O=[N+]([O-])c1ccc2oc(C3=Nc4ccccc4SC(c4ccccc4F)C3)cc2c1 (stereo not drawn)	22	17	< 6	10	2.5 (≈ 5.97 µM)	inactive	5 (≈ 11.9 µM)	< 6	12	< 6	< 6	< 6	23	50 µg/mL (≈ 119 µM)	inactive	inactive	inactive	0.125 µg/mL (≈ 0.299 µM)	19	< 6	MIC (Salmonella paratyphi [13]; Salmonella enterica subsp. enterica serovar Paratyphi A): inactive; zone of inhibition at 200 µg/disc (Aspergillus brasiliensis [21]): < 6 mm; MIC (Candida albicans [22]): 0.125 µg/mL (≈ 0.299 µM); MIC (Aspergillus niger [23]): inactive; MIC (Aspergillus brasiliensis [24]): inactive; inhibition [25]: inactive
